The IC50 is the concentration that gives 50% inhibition. Read a high IC50 as a need for much substance. One may read the Tm as the temperature at which the thermal transition is half complete. In general, ΔTm refers to the change in melting temperature against a reference sample.

Molecules are shown by their SMILES. The source made the active and inactive calls. No cut-off for these calls is given here. Some results are limits rather than exact numbers.

The text below walks through data of ChEMBL document CHEMBL3112392, “Cytotoxicity and DNA binding property of triphenylethylene-coumarin hybrids with two amino side chains” (Bioorg Med Chem Lett, 2014).

A short description of data set [1]: Cytotoxicity against mouse skull osteoblasts at 1 uM after 48 hrs by MTT assay relative to control. Type of data set: cell-based. The settings on record: osteoblast. Summed up: (§1)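 Primary osteoblasts were isolated from newborn mouse skull and exposed to compounds at five concentrations for 48 h. Induced cell death was measured by MTT assay and expressed as % cytotoxicity.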
Background: Formazan colour is commonly taken as a measure of viable cells.

A short description of data set [2]: Cytotoxicity against mouse skull osteoblasts at 20 uM after 48 hrs by MTT assay relative to control. The format is cell-based. The conditions noted are these: osteoblast. The method, boiled down:
as §1

The nature of data set [3]: Cytotoxicity against mouse skull osteoblasts at 40 uM after 48 hrs by MTT assay relative to control. Type of data set: cell-based. The conditions noted are these: osteoblast. Summed up:
as §1

The next data set relates to MCF7. The data set can be described thus: Cytotoxicity against human MCF7 cells after 48 hrs by MTT assay. The format is functional, cell-based. The conditions noted are these: for IC50: MCF7, 48 h. The method, boiled down:
(§2)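 Antiproliferative screen in human tumour lines; IC50 values derived, with cisplatin as positive control.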

The subject of data set [4] is DNA. The data set can be described thus: Binding affinity to calf thymus DNA assessed as decrease in intensity of negative band at 20 uM after 10 mins measured at 246 nm wavelength by circular dichroism spectroscopic analysis. Type of data set: nucleic-acid assay. The settings on record: Bos taurus. The method, boiled down:
(§3)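 Circular dichroism: spectra of Ct-DNA (5.0 × 10^-5 M) recorded with or without compound (2.0 × 10^-5 M). Buffer was 10 mM phosphate pH 7.4 with 50 mM NaCl and 2% DMSO, at 25 °C.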

Data set [5] in a line: Cytotoxicity against mouse skull osteoblasts at 100 uM after 48 hrs by MTT assay relative to control. Type of data set: cell-based. The conditions noted are these: osteoblast. The method, boiled down:
as §1

The test system of data set [6] is DNA. The data set can be described thus: Binding affinity to calf thymus DNA assessed as hyperchromicity at 10 uM after 10 mins by UV-vis spectrophotometric analysis. The format is nucleic-acid assay. The conditions noted are these: Bos taurus. Summed up: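 UV–vis absorption titration: 1.0 × 10^-5 M compound in 10 mM phosphate buffer pH 7.4 with 50 mM NaCl and 2% DMSO at 25 °C, with increasing Ct-DNA. Spectral changes were followed, and binding was fitted at the absorption maximum.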

The test system of data set [7] is DNA. The experiment in a line: Binding affinity to calf thymus DNA assessed as intercalation at 20 uM after 10 mins measured at 350 to 500 nm wavelength by circular dichroism spectroscopic analysis. The conditions noted are these: Bos taurus. The format is nucleic-acid assay. Summed up: as §3
In general terms: Circular dichroism is the unequal absorption of left and right circularly polarised light.

The subject of the next data set is HeLa. The data set can be described thus: Cytotoxicity against human HeLa cells after 48 hrs by MTT assay. Type of data set: functional, cell-based. Summed up:
as §2

For data set [8], the system named is DNA. The experiment in a line: Binding affinity to calf thymus DNA assessed as increase in intensity of positive band at 20 uM after 10 mins measured at 277 nm wavelength by circular dichroism spectroscopic analysis. The format is nucleic-acid assay. The settings on record: Bos taurus. The method, boiled down: as §3
Another data set has as its system A549. The data set can be described thus: Cytotoxicity against human A549 cells after 48 hrs by MTT assay. Type of data set: functional, cell-based. The settings on record: A549, 48 h. The method, boiled down: as §2
Data set [9] in a line: Cytotoxicity against mouse skull osteoblasts at 10 uM after 48 hrs by MTT assay relative to control. The format is cell-based. The conditions noted are these: osteoblast. The method, boiled down:
as §1

The subject of a further data set is K562. The data set can be described thus: Cytotoxicity against human K562 cells after 48 hrs by MTT assay. The format is functional, cell-based. The conditions noted are these: for IC50: K562, 48 h. The method, boiled down: as §2
The subject of data set [10] is DNA. The data set can be described thus: Binding affinity to calf thymus DNA after 10 mins by Stern-Volmer plot analysis. The format is nucleic-acid assay. The settings on record: Bos taurus. The method, boiled down:
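Fluorescence titration: 5.0 × 10^-5 M compound in 10 mM phosphate buffer pH 7.4 with 50 mM NaCl and 2% DMSO at 25 °C, Ct-DNA added stepwise. Excitation wavelength set per compound (318–339 nm); excitation and emission slits 10.0 nm; emission read near 455 nm. F/F0 plotted against Ct-DNA concentration and analysed by Stern–Volmer plot.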

Data set [11] has as its system DNA. The experiment in a line: Binding affinity to calf thymus DNA assessed as melting temperature at 5 uM after 10 mins by thermal denaturation assay (reference value: 67 degC). Type of data set: nucleic-acid assay. The settings on record: Bos taurus.
For data set [12], the system named is DNA. The data set can be described thus: Binding affinity to calf thymus DNA assessed as change in melting temperature at 5 uM after 10 mins by thermal denaturation assay. Type of data set: nucleic-acid assay. The settings on record: Bos taurus.

For `CN1CCN(CCOc2ccc(-c3c(-c4ccccc4)c4ccc(OCCN5CCN(C)CC5)cc4oc3=O)cc2)CC1`, the Activity in data set [1] is -2.4%; in data set [2], 3.2%; in data set [3], 14.6%; in data set [5] it was 31.6%; in the data set with DNA [6], 8%; in [9], 0.6%. Also, the IC50 in the data set on MCF7 was determined as 3.47 µM; in the data set on HeLa, 3.68 µM; with A549 it was 4.7 µM; with K562 it was 3.23 µM. Also, the result in the data set on DNA [4], in the data set with DNA [7] and with DNA [8] was Active. Besides, in the data set with DNA [10], the Kb was 5.2 ×10³ /M. Moreover, the Tm in the data set on DNA [11] was 69.2 °C. In the data set with DNA [12], the ΔTm came to 2.2 °C.
Regarding `O=c1oc2ccccc2c(-c2ccc(OCCN3CCOCC3)cc2)c1-c1ccc(OCCN2CCOCC2)cc1`, the IC50 with MCF7, in the data set with HeLa, with A549 and in the data set on K562 was more than 100 µM each time.
With `CCN(CC)CCOc1ccc(-c2c(-c3ccccc3)c3ccc(OCCN(CC)CC)cc3oc2=O)cc1`, the Activity was -7.2% in [1]; 3.7% in data set [2]; 15.8% in [3]; 31.7% in data set [5]; 8% in the data set with DNA [6]; -1.5% in data set [9]. For the same molecule, the IC50 is 5.95 µM in the data set with MCF7, 9.58 µM in the data set on HeLa, 8.97 µM with A549 and 2.73 µM in the data set on K562. Also, the outcome with DNA [4], in the data set with DNA [7] and in the data set on DNA [8] was Active. In the data set with DNA [10], this molecule showed a Kb of 6 ×10³ /M. In the data set with DNA [11], the Tm was found to be 68.8 °C. In the data set on DNA [12], the ΔTm was determined as 1.7 °C.
Take `O=c1oc2ccccc2c(-c2ccc(OCCN3CCCCC3)cc2)c1-c1ccc(OCCN2CCCCC2)cc1`: the Activity in data set [1] was -3.2%; in [2], 10.6%; in [3] it was 22.3%; in [5], 40.3%; in the data set on DNA [6] it was 16%; in [9], 1.6%. The 50% inhibitory concentration (IC50) with MCF7 was 4.29 µM; in the data set on HeLa it was 4.36 µM; in the data set on A549, 7.28 µM; in the data set on K562 it was 5.44 µM. The result in the data set on DNA [4], in the data set with DNA [7] and in the data set on DNA [8] was Active. The same molecule showed a Kb in the data set with DNA [10] of 1.2 ×10⁴ /M. Moreover, the Tm in the data set with DNA [11] turned out to be 70 °C. In addition, the ΔTm in the data set with DNA [12] was 3 °C.
In the case of `O=c1oc2cc(OCCN3CCCCC3)ccc2c(-c2ccccc2)c1-c1ccc(OCCN2CCCCC2)cc1`, the Activity is -6.5% in [1]; 4.9% in data set [2]; 18.6% in data set [3]; 33.4% in data set [5]; 6% in the data set on DNA [6]; 3.7% in data set [9]. The IC50 with MCF7 turned out to be 6.53 µM; in the data set on HeLa it was 5.08 µM; in the data set on A549 it was 5.21 µM; in the data set with K562, 4.9 µM. Besides, the result in the data set on DNA [4], in the data set with DNA [7] and in the data set with DNA [8] was Active. Further, in the data set with DNA [10], the Kb is 7 ×10³ /M. Moreover, the melting temperature (Tm) in the data set on DNA [11] turned out to be 68.2 °C. Also, the ΔTm in the data set on DNA [12] is 1.2 °C.
Take `O=c1oc2cc(O)ccc2c(-c2ccccc2)c1-c1ccc(O)cc1`: the result in the data set on MCF7 and in the data set with K562 was inactive.
For the molecule `O=c1oc2cc(OCCN3CCCC3)ccc2c(-c2ccccc2)c1-c1ccc(OCCN2CCCC2)cc1`, the Activity in data set [1] was -2.5%; in data set [2], 5.2%; in data set [3], 16.4%; in [5], 32.8%; in data set [9], -5.6%. The IC50 in the data set with MCF7 was found to be 6.63 µM; with HeLa it was 4.7 µM; in the data set with A549 it was 7.35 µM; in the data set on K562, 5.46 µM.
For the molecule `CN(C)CCOc1ccc(-c2c(-c3ccccc3)c3ccc(OCCN(C)C)cc3oc2=O)cc1`, the Activity is -0.6% in [1]; 4.3% in [2]; 13.8% in [3]; 31.5% in data set [5]; -0.2% in data set [9]. For the same molecule, the IC50 in the data set on MCF7 was determined as 6.99 µM; in the data set on HeLa, 8.49 µM; in the data set on A549, 9.13 µM; in the data set with K562, 7.19 µM.
Regarding `O=c1oc2cc(OCCN3CCOCC3)ccc2c(-c2ccccc2)c1-c1ccc(OCCN2CCOCC2)cc1`, the IC50 in the data set on MCF7, in the data set with HeLa, with A549 and in the data set on K562 was more than 100 µM each time.
With `CN(C)CCOc1ccc(-c2c(-c3ccc(OCCN(C)C)cc3)c3ccccc3oc2=O)cc1`, the IC50 in the data set with MCF7 is 71.6 µM; in the data set on HeLa it was more than 100 µM; in the data set with A549, more than 100 µM; in the data set on K562, 99.6 µM.
Take `CCN(CC)CCOc1ccc(-c2c(-c3ccc(OCCN(CC)CC)cc3)c3ccccc3oc2=O)cc1`: the IC50 with MCF7 was found to be 50.1 µM; in the data set with HeLa, 45.2 µM; in the data set with A549, 46.3 µM; in the data set on K562, 56.2 µM. Further, the outcome with DNA [4], with DNA [7] and with DNA [8] was Active. Further, the Activity with DNA [6] stood at 17%. The Kb with DNA [10] was determined as 1 ×10⁴ /M. In addition, the Tm in the data set on DNA [11] worked out at 71.5 °C. The ΔTm in the data set with DNA [12] was found to be 4.5 °C.
As to `CN1CCN(CCOc2ccc(-c3c(-c4ccc(OCCN5CCN(C)CC5)cc4)c4ccccc4oc3=O)cc2)CC1`, the IC50 in the data set with MCF7 came out at 78.3 µM; in the data set on HeLa it was 60.5 µM; in the data set with A549, 55.6 µM; in the data set on K562, 53.2 µM. Moreover, the outcome in the data set on DNA [4], in the data set on DNA [7] and in the data set with DNA [8] was Active. For the same molecule, the Activity in the data set on DNA [6] was 17%. Further, the Kb in the data set with DNA [10] was determined as 1.4 ×10⁴ /M. Moreover, in the data set with DNA [11], the Tm worked out at 71 °C. The shift in melting temperature (ΔTm) with DNA [12] amounted to 4 °C.
Take `O=c1oc2ccccc2c(-c2ccc(OCCN3CCCC3)cc2)c1-c1ccc(OCCN2CCCC2)cc1`: the Activity in [1] was 0.1%; in data set [2], 8.4%; in data set [3], 20.4%; in [5], 39.5%; in data set [9], -0.5%. Also, the IC50 came to 16.6 µM in the data set with MCF7, 8.25 µM with HeLa, 8.79 µM in the data set on A549 and 7.54 µM with K562.
As for `O=c1oc2ccccc2c(-c2ccc(O)cc2)c1-c1ccc(O)cc1`, the outcome in the data set with MCF7 and in the data set on K562 was inactive.
